The record followed here is ChEMBL document CHEMBL1141083, “Development of human calcitonin gene-related peptide (CGRP) receptor antagonists. 1. Potent and selective small molecule CGRP antagonists. 1-[N2-[3,5-dibromo-N-[[4-(3,4-dihydro-2(1H)-oxoquinazolin-3-yl)-1-piperidinyl]carbonyl]-D-tyrosyl]-l-lysyl]-4-(4-pyridinyl)piperazine: the first CGRP antagonist …” (J Med Chem, 2005).

Some results are limits rather than exact numbers.

Test [1] deals with T1, Calcitonin gene-related peptide type 1 receptor (Homo sapiens, UniProt O60894+Q16602). The experiment in a line: Affinity against human calcitonin gene related peptide receptor (1 uM) expressed in SK-N-MC cells using [125I]-CGRP as radioligand after 180 minutes of incubation at pH 7.40. In kind it is cell-based. The gist of the method: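 SK-N-MC cell membranes, frozen at -80 °C in Tris/BSA/bacitracin buffer, then diluted 1:10 in assay buffer (50 mM Tris, 150 mM NaCl, 5 mM MgCl2, 1 mM EDTA, pH 7.40). Filtered, gamma counted, nonspecific binding with 1 μM human α-CGRP. IC50 by one-site nonlinear regression; at least three experiments in triplicate.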
T1 sequence (Q16602 whole entry, one chain of several): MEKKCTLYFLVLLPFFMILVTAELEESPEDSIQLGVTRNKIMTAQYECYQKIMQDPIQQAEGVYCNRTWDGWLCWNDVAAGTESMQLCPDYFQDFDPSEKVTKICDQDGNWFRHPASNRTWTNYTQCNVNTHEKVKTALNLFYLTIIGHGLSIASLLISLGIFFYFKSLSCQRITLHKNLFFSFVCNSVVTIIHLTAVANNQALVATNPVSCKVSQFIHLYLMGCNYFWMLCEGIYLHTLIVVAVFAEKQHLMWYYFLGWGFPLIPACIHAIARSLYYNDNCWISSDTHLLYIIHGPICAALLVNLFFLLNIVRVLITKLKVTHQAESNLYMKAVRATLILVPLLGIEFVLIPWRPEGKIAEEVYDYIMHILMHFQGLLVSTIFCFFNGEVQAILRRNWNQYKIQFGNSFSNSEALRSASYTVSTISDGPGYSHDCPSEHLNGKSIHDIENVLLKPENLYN

The target of test [2] is T1, Calcitonin gene-related peptide type 1 receptor. The experiment in a line: Antagonistic activity against calcitonin gene related peptide receptor determined by measuring the formation of cyclic AMP in SK-N-MC cells. In kind it is functional, cell-based. The settings on record: read-out: pA2 (converted).
Test [3] concerns the target Calcitonin gene-related peptide type 1 receptor (Rattus norvegicus, UniProt Q63118). The experiment in a line: Affinity against calcitonin gene related peptide receptor (1 uM) in rat spleen using [125I]CGRP as radioligand after 180 minutes of incubation at pH 7.40. The test is classed as tissue-based. The essentials: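 Membrane homogenates of marmoset or rat spleen, diluted 1:10 in assay buffer (50 mM Tris, 150 mM NaCl, 5 mM MgCl2, 1 mM EDTA, pH 7.40). Incubated 180 min at ambient temperature with 50 pM 125I-CGRP and increasing test concentrations, then filtered on PEI-treated GF/B filters and gamma counted. Nonspecific binding defined with 1 μM human α-CGRP. IC50 from one-site nonlinear regression.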

Sequence of Calcitonin gene-related peptide type 1 receptor (Rattus norvegicus, UniProt Q63118) (Q63118 whole entry): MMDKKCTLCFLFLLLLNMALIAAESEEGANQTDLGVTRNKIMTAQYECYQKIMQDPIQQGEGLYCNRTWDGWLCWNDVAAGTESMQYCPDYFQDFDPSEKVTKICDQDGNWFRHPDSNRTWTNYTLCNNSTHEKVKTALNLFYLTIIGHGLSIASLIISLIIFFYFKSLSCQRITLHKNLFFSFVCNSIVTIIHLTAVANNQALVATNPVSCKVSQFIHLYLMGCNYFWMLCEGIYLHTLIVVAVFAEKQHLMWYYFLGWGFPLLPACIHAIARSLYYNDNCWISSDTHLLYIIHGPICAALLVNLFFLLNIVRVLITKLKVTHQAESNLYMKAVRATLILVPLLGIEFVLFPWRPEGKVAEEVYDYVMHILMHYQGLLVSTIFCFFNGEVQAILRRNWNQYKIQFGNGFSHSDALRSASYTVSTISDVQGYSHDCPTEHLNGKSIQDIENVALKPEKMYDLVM

In general, IC50 refers to the concentration that inhibits the measured activity by half. For the compound `COc1ccccc1C1CCN(C(=O)N[C@@H](Cc2cc(Br)c(O)c(Br)c2)C(=O)N[C@H](CCCCN)C(=O)N2CCN(c3ccncc3)CC2)CC1`, the IC50 in test [1] turned out to be 250 nM.
Regarding `NCCCC[C@@H](NC(=O)[C@H](Cc1cc(Br)c(O)c(Br)c1)NC(=O)N1CCC(N(C(N)=O)c2ccccc2)CC1)C(=O)N1CCN(c2ccncc2)CC1`, in test [1], the half-maximal inhibitory concentration (IC50) is 4.7 nM. Further, the Kb in test [2] was 0.794 nM.
For `NCCCC[C@@H](NC(=O)[C@H](Cc1cc(Br)c(O)c(Br)c1)NC(=O)CCCc1ccccc1)C(=O)NCCc1ccccc1`, the half-maximal inhibitory concentration (IC50) in test [1] is 17000 nM.
The same measure, in the same setting: in the case of `NCCCC[C@@H](NC(=O)[C@H](Cc1cc(Br)c(N)c(Br)c1)NC(=O)CCCc1ccccc1)C(=O)N1CCNCC1` it was above 300000 nM.
Take `NCCCC[C@@H](NC(=O)[C@H](Cc1cc(Br)c(N)c(Br)c1)NC(=O)CCc1ccccc1)C(=O)NCCc1ccccc1`: the concentration for half-maximal inhibition (IC50) in test [1] came to 196000 nM.
In the case of `NCCCC[C@@H](NC(=O)[C@H](Cc1cc(Br)c(N)c(Br)c1)NC(=O)CCCc1ccccc1)C(=O)N1CCN(c2ccncc2)CC1`, the IC50 in test [1] was 10300 nM.
Turning to `NCCCC[C@@H](NC(=O)[C@H](Cc1cc(Br)c(O)c(Br)c1)NC(=O)N1CCC(N2Cc3ccccc3NC2=O)CC1)C(=O)N1CCN(c2ccncc2)CC1`, the half-inhibitory concentration (IC50) in test [3] came out at 6.4 nM.
For `NCCCC[C@@H](NC(=O)[C@H](Cc1cc(Br)c(O)c(Br)c1)NC(=O)N1CCC(n2c(=O)oc3ccccc32)CC1)C(=O)N1CCN(c2ccncc2)CC1`, the half-inhibitory concentration (IC50) in test [1] was 44 nM. The Kb in test [2] was 10 nM.
In the case of `NCCCC[C@@H](NC(=O)[C@H](Cc1cc(Br)c(N)c(Br)c1)NC(=O)CCCc1ccccc1)C(=O)Nc1ccccc1`, the half-maximal inhibitory concentration (IC50) in test [1] was 50000 nM.
On the same count and under the same terms, with `NCCCC[C@@H](NC(=O)[C@H](Cc1cc(Br)c(N)c(Br)c1)NC(=O)CCCc1ccccc1)C(=O)NCCc1ccccc1` the figure was 40000 nM.
The same measure, in the same setting: in the case of `NCCCC[C@H](NC(=O)[C@@H](Cc1cc(Br)c(O)c(Br)c1)NC(=O)CCCc1ccccc1)C(=O)NCCc1ccccc1` it was above 300000 nM.
Regarding `NCCCC[C@@H](NC(=O)[C@H](Cc1cc(Br)c(O)c(Br)c1)NC(=O)N1CCC(n2cc(-c3ccccc3)[nH]c2=O)CC1)C(=O)N1CCN(c2ccncc2)CC1`, the IC50 in test [1] was 0.05 nM.
Consider `NCCCC[C@@H](NC(=O)[C@@H](Cc1cc(Br)c(O)c(Br)c1)NC(=O)CCCc1ccccc1)C(=O)NCCc1ccccc1`, for which the IC50 in test [1] is above 300000 nM.
The same measure, in the same setting: with `COc1ccccc1CCNC(=O)N[C@@H](Cc1cc(Br)c(O)c(Br)c1)C(=O)N[C@H](CCCCN)C(=O)NCCc1ccccc1` the figure was 13000 nM; with `COc1ccccc1N1CCN(C(=O)N[C@@H](Cc2cc(Br)c(O)c(Br)c2)C(=O)N[C@H](CCCCN)C(=O)N2CCN(c3ccncc3)CC2)CC1`, 226 nM; with `NCCCC[C@@H](NC(=O)[C@H](Cc1cc(Br)c(N)c(Br)c1)NC(=O)CCCc1ccccc1)C(=O)N1CCN(c2ccccc2)CC1`, above 300000 nM.
In the case of `NCCCC[C@@H](NC(=O)[C@H](Cc1cc(Br)c(O)c(Br)c1)NC(=O)N1CCC(n2c(O)nc3ccccc32)CC1)C(=O)N1CCN(c2ccncc2)CC1`, the IC50 in test [3] amounted to 56.7 nM; in test [1], 0.2 nM. Further, the Kb in test [2] is 0.0794 nM.
As to `COc1cccc(CCNC(=O)N[C@@H](Cc2cc(Br)c(O)c(Br)c2)C(=O)N[C@H](CCCCN)C(=O)N2CCN(c3ccncc3)CC2)c1`, the IC50 turned out to be 70500 nM in test [3] and 200 nM in test [1]. For the same compound, the Kb in test [2] is 126 nM.
With `NCCCC[C@H](NC(=O)[C@H](Cc1cc(Br)c(O)c(Br)c1)NC(=O)CCCc1ccccc1)C(=O)NCCc1ccccc1`, in test [1], the IC50 is above 300000 nM.
Take `COc1ccccc1CCNC(=O)N[C@@H](Cc1cc(Br)c(O)c(Br)c1)C(=O)N[C@H](CCCCN)C(=O)N1CCN(c2ccncc2)CC1`: the IC50 in test [1] is 1000 nM.
